Screening results (PubChem BioAssay)
A selection: hits, their analogues and other compounds. The true share with any hit is near 1.9%.
NTR1 ag: NTR1 (human) agonism; NTR1-U2OS beta-arrestin-GFP spot imaging, agonist mode; activation, % at 20 µM; 330,000 compounds, 0.17% hits; AID 493036;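 active means activation at or above 40% of the spot to cytoplasm intensity ratio, with at least 20 cells analyzed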
NOD2-RIPK2 inh: blocks binding of human NOD2 to RIPK2 | CHO BLA complementation NOD2-RIPK2, CCF4 ratio | inhibition, % at 4.98 µM | 360,000 compounds, 0.38% hits | AID 624267; in the data active means inhibition above about 21%
Target sequence (O43353 whole entry, looked up): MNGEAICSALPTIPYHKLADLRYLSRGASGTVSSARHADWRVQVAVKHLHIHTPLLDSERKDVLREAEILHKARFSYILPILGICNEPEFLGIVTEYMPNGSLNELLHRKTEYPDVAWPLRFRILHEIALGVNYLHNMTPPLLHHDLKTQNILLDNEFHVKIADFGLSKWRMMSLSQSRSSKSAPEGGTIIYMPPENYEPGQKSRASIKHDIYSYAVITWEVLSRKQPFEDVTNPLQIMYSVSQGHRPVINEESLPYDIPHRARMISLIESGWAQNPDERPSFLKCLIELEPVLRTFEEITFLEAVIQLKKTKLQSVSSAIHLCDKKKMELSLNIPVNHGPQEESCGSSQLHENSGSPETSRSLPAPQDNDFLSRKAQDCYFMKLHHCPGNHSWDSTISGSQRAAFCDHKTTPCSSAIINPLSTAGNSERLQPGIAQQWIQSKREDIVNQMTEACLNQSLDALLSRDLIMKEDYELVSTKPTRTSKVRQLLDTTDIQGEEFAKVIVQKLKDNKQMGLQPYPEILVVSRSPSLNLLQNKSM
TLR4-MyD88 BLA: inhibitors of human TLR4-MyD88 binding | O00206+Q99836 | HeLa CL3-4 TLR4/MyD88 BLA complementation, FRET ratio | inhibition, % at 8.4 µM | 200,000 compounds, 0.18% hits; in the data active means inhibition above about 25%
MC4R barr agon: human MC4R agonism via beta-arrestin | U2OS MC4R beta-arrestin complementation, luminescence; percent of melanotan II response, DMSO zero | activation, % at 8.9 µM | 360,000 compounds, 0.98% hits;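 active means activation above a per-plate cutoff, the mean activation of sample wells on that plate plus 3 SD, cut at about 8% in these data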
MC4R antagonist: antagonists of human melanocortin 4 receptor (MC4R). 360,000 compounds, 0.48% hits. MC4R-expressing cells, MTII-stimulated cAMP, LANCE TR-FRET. P32245. inhibition, % at 6.5 µM;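 active means inhibition above its plate's cutoff, the mean of tested wells on that plate plus 3 SD, cut at about 29% in these data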
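Test system: U2OS cells stably expressing human melanocortin 4 receptor (MC4R); also added: Melanotan II challenge; compound: 6.5 µM single dose; timing: 30-min compound preincubation, 1-h Melanotan II challenge, 1-h detection, room temperature; signal: Eu-cAMP/anti-cAMP TR-FRET, emission 671 nm; repeats: one well per compound, no replicates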
TLR9-MyD88 block: blocks human TLR9 binding to MyD88. CHO BLA complementation TLR9-MyD88, CCF4 FRET ratio. inhibition, % at 4.98 µM. Q9NR96+Q99836. 340,000 compounds, 0.21% hits;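 active means inhibition above the mean over all tested compounds plus 3 SD, cut at about 21% in these data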
TLR4 MyD88 cnf: TLR4-MyD88 interaction inhibition confirmed | AID 941 | HeLa CL3-4 BLA complementation, CCF4 FRET ratio | inhibition, % at 8.4 µM | shares compounds with TLR4-MyD88 BLA | 350 compounds, 50% hits;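 active means mean inhibition across three repeat runs above about 25% carried over from the earlier screen, limit read from the data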
BLA inhibitor ct: inhibits beta-lactamase activity, counter-screen to TLR4-MyD88 binding inhibitors; shares compounds with TLR4-MyD88 BLA; HeLa BLA reporter, CCF4 FRET ratio; inhibition, % at 8.4 µM; 350 compounds, 63% hits;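 active means mean inhibition over three repeats above about 26% taken from the earlier screen, limit read from the data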;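 further: HeLa cells stably expressing beta-lactamase reporter as counterscreen for TLR4-MyD88 inhibitors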
A number is an active result; - = inactive; . = no result given.

SMILES	NTR1 ag	NOD2-RIPK2 inh	TLR4-MyD88 BLA	MC4R barr agon	MC4R antagonist	TLR9-MyD88 block	TLR4 MyD88 cnf	BLA inhibitor ct
CC1CC(=O)c2c(cc3c(-c4c(O)cc(O)c5c(O)c6c(cc45)OC(C)CC6=O)c(O)cc(O)c3c2O)O1 (stereo not drawn)	-	23	42	-	65	-	44	65
Cc1ccc(S(=O)(=O)NC(CC(=O)OCc2ccccc2)C(=O)OCc2ccccc2)cc1 (stereo not drawn)	.	-	.	-	-	-	.	.
COc1ccccc1NS(=O)(=O)c1cc([N+](=O)[O-])ccc1N/N=C/c1c(C)[nH]c2ccccc12	-	-	36	-	-	-	-	45
CCCn1c(CC)nc([N+](=O)[O-])c1Sc1ncn[nH]1	.	-	.	-	-	-	.	.
Cc1cc(Cl)ccc1NC(=S)NCC(C)C	-	-	-	-	-	-	.	.
O=[N+]([O-])c1ccc(N/N=C/c2c[nH]c3ccccc23)c(S(=O)(=O)Nc2ccc(Cl)cc2)c1	-	-	57	-	-	-	43	65
O=C(Cc1coc2ccc3ccccc3c12)N1CCN(c2ncccn2)CC1	-	-	-	-	-	-	.	.
O=C(Sc1cccc2cccnc12)c1ccc(F)cc1	-	.	29	.	.	.	26	40
Cc1c(NC(=S)NC(NC(=O)C(C)C)C(Cl)(Cl)Cl)c(=O)n(-c2ccccc2)n1C (stereo not drawn)	-	-	-	-	-	-	.	.
O=S(=O)(Nc1cc(Sc2cccc3cccnc23)c(O)c2ccccc12)c1ccc(F)cc1	.	.	29	.	.	.	25	32
COc1ccc(CCC(=O)N2c3ccccc3N=C(c3ccc4c(c3)OCO4)C2C(=O)NCc2ccccc2)cc1 (stereo not drawn)	.	-	.	.	.	.	.	.
Brc1ccc(C2=CC(c3cccs3)n3ncnc3N2)cc1 (stereo not drawn)	-	-	-	-	-	-	.	.
COCCCN1C(=O)C(CC(=O)NCc2cccc3ccccc23)CC(C(=O)N2CCCCCC2)=C1C (stereo not drawn)	.	-	.	.	.	.	.	.
CC(=O)Nc1ccc(S(=O)(=O)NNc2cccc(C)c2)cc1	-	-	.	-	-	-	.	.
O=c1c(Cl)c(Cl)cnn1Cc1ccc(F)cc1	-	-	27	-	52	-	-	-
CC(=O)N1CCOc2ccc(S(=O)(=O)NC[C@H]3O[C@@H](n4cnc5c(N)ncnc54)[C@H](O)[C@@H]3O)cc21	-	-	.	-	-	-	.	.
O=C(OCn1ncc(Cl)c(Cl)c1=O)c1ccc(F)cc1	-	.	27	.	.	.	29	-
CCCc1cc(=O)oc2c3c(cc(OCC(=O)N[C@@H](C)C(=O)O)c12)OC(C)(C)CC3	-	-	.	-	-	-	.	.
CCSc1nnc(-c2sc3nnc(-c4ccccc4)c(-c4ccccc4)c3c2N)o1	-	-	40	-	-	-	47	80
COc1ccc([C@@]23Oc4cc(OC)cc(OC)c4[C@]2(O)[C@H](O)[C@H](C(=O)N(C)C)[C@H]3c2ccccc2)cc1	.	-	.	-	-	-	.	.
CN1CCC(Oc2ccc(Sc3ccccc3)cc2)CC1	-	-	-	-	-	-	.	.
NS(=O)(=O)c1ccc(NC(=S)Nc2ccc(S(=O)(=O)Nc3nccs3)cc2)cc1	.	-	.	.	.	.	.	.
Cc1c(N2C(=O)/C(=C\C3CC=CCC3)SC2=S)c(=O)n(-c2ccccc2)n1C (stereo not drawn)	-	-	25	-	-	-	-	-
Cc1n[nH]c(C)c1NC(=O)CN1CCN(S(=O)(=O)c2ccc(C(F)(F)F)cc2)CC1	.	-	.	-	-	-	.	.
Cc1cc(OCC(=O)Nc2ccncc2)cc(C)c1Cl	-	-	.	-	-	-	.	.
SMILES	NTR1 ag	NOD2-RIPK2 inh	TLR4-MyD88 BLA	MC4R barr agon	MC4R antagonist	TLR9-MyD88 block	TLR4 MyD88 cnf	BLA inhibitor ct
O=C1/C(=C\c2ccccc2)CCC/C1=C/c1ccccc1	.	-	.	-	-	-	.	.
Oc1sc(C=Nc2ccccc2)c2ccccc12	-	-	27	-	-	-	-	39
COc1ccc(C)cc1S(=O)(=O)N1CCN(S(=O)(=O)c2cc(C)ccc2OC)C(C)C1 (stereo not drawn)	-	-	27	-	-	-	-	-
O=C(c1cccc(-c2nnc(-c3ccccc3)o2)c1)N1CCCCC1	-	-	28	-	-	-	-	-
CN(CC(=O)Nc1ccc(S(=O)(=O)N2CCCC2)cc1)Cc1c(F)cccc1Cl	-	-	-	-	-	-	.	.
CCS(=O)c1ccccc1C(=O)OCC(=O)Nc1cccc(S(=O)(=O)N2CCCCC2)c1 (stereo not drawn)	-	-	.	-	-	-	.	.
CC1CCN(c2ccc(-c3cccc(NC(=O)c4ccco4)c3)nn2)CC1	-	-	.	-	-	-	.	.
O=C(CSc1nnc(CNc2cccc(C(F)(F)F)c2)n1Cc1ccco1)NCc1ccco1	-	-	26	-	-	-	-	-
CCCCNC(=O)N1CCN(C/C=C/c2ccccc2)CC1	-	-	25	-	-	-	-	-
COc1ccc(-n2c(-c3ccc(Br)cc3)c[n+]3c2CCc2ccccc2-3)cc1	-	-	26	-	-	-	25	-
Cc1ccc(C)c(N(CC(=O)N/N=C/c2ccc(-c3ccc([N+](=O)[O-])cc3)o2)S(=O)(=O)c2ccccc2)c1	-	-	55	-	-	-	58	87
C/C(CC(=O)NC12CC3CC(CC(C3)C1)C2)=N\NC(=O)c1ccc(C)cc1	-	-	-	-	-	-	.	.
Cc1cccc(C)c1NC(=O)CNC(=O)CN1C(=O)NC2(CCc3ccccc32)C1=O (stereo not drawn)	-	-	.	-	-	-	.	.
Cc1ccc(S(=O)(=O)Nc2cc(C(F)(F)F)ccc2N2CCOCC2)cc1C	-	-	70	-	-	-	-	-
O=C1c2cccc3c(N4CCCCC4)ccc(c23)C(=O)N1c1ccc(O)cc1	-	-	31	-	-	-	30	48
CC(=NNc1nc2ccccc2s1)c1ncccn1	.	-	.	-	-	-	.	.
CC(=O)Oc1ccc2c(c1)Oc1cc(OC(C)=O)ccc1C21OC(=O)c2ccccc21	-	76	63	-	-	71	70	93
Cc1ccc(C(=O)N2CCCCC2)cc1NC1=C(Cl)C(=O)N(Cc2ccccc2)C1=O	-	-	.	-	-	-	.	.
CCOC(=O)C1=C(C)N=c2s/c(=C\c3ccc(OC(C)=O)c(OCC)c3)c(=O)n2C1/C=C/c1ccccc1 (stereo not drawn)	-	-	54	-	-	-	26	-
CCCCNC(=O)CSc1nc2ccsc2c(=O)n1C1CCN(C(=O)OCC)CC1	-	-	48	-	-	-	-	-
O=c1cc(-c2c(F)c(F)c(F)c(F)c2F)oc2ccccc12	-	-	-	-	-	-	.	.
O=c1cc(-c2c(F)c(F)c(F)c(F)c2F)oc2c(F)c(F)c(F)c(F)c12	-	.	42	.	.	.	38	-
